Laboratory results taken from ChEMBL document CHEMBL4425098, “Thiolactomycin-Based Inhibitors of Bacterial β-Ketoacyl-ACP Synthases with in Vivo Activity” (J Med Chem, 2016).
Converted amounts (≈) assume the structure as drawn. The source made the active and inactive calls. The rule behind the calls is not given here.

Key:
[1] = system: Mycobacterium tuberculosis; assay: Antibacterial activity against Mycobacterium tuberculosis H37Rv after 6 days by Alamar blue dye-based colorimetric assay; assay type: functional; conditions: 144 h
Summary of the method: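 M. tuberculosis H37Rv grown to early-mid log phase in Middlebrook 7H9 with 10% OADC and 0.05% Tween 80, added to 1:2 serial compound dilutions, and grown for 6 days at 37°C. Alamar blue then added for a further 24 h. MIC taken as the concentration preventing visible growth and Alamar blue reduction in all replicates.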

Staphylococcus aureus [2] = assay: Antibacterial activity against methicillin-resistant Staphylococcus aureus BAA 1762 after 18 to 24 hrs by Alamar blue dye-based colorimetric assay; assay type: functional
[3] = system: Burkholderia pseudomallei; assay: Antibacterial activity against Burkholderia pseudomallei after 18 to 24 hrs by Alamar blue dye-based colorimetric assay; assay type: functional
Francisella tularensis = assay: Antibacterial activity against Francisella tularensis LVS after 18 to 24 hrs by Alamar blue dye-based colorimetric assay; assay type: functional
Staphylococcus aureus [4] = assay: Antibacterial activity against methicillin-sensitive Staphylococcus aureus RN4220 after 18 to 24 hrs by Alamar blue dye-based colorimetric assay; assay type: functional
Summary of the method: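 Two-fold serial dilutions from 512 down to 0.25 μg/mL in CAMHB (microbroth dilution); incubated 37 °C for 18–24 h, then Alamar Blue added for a further 4 h. Absorbance read at 570 and 600 nm; percent growth reduction plotted against concentration, MIC90 from non-linear regression; growth and MICs confirmed by optical density.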

Yersinia pestis = assay: Antibacterial activity against Yersinia pestis A1122 after 18 to 24 hrs by Alamar blue dye-based colorimetric assay; assay type: functional
[5] = molecular target: T1, 3-oxoacyl-[acyl-carrier-protein] synthase 2 (Staphylococcus aureus, UniProt Q5TKS0); assay: Binding affinity to Staphylococcus aureus wild type FabF expressed in Escherichia coli BL21 (DE3) PlysS cells by intrinsic tryptophan fluorescence quenching-based fluorimetric method
T1 sequence (Q5TKS0 whole entry): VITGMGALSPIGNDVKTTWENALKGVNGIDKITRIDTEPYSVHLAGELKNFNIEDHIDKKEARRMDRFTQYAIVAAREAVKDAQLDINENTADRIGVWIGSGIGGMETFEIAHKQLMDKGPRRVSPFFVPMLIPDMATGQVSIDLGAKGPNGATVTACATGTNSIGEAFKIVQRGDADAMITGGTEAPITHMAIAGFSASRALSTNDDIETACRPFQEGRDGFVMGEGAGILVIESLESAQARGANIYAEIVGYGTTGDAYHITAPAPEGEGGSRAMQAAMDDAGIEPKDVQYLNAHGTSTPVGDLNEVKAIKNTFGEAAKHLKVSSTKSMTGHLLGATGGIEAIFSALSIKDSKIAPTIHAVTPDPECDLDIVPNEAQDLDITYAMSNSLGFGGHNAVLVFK

Klebsiella pneumoniae = assay: Antibacterial activity against Klebsiella pneumoniae KPC2ST258 infected in Swiss Webster mouse assessed as survival time at 100 mg/kg, sc administered 1, 12 and 24 hrs post infection measured every 12 hrs for 7 days; assay type: functional
Summary of the method: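 K. pneumoniae KPC2ST258 was given IP as 5×10⁶ cfu in BHI broth. Drugs in saline/PEG400/ethanol (40/20/40) were injected SC at 100 mg/kg/inj at 1, 12 and 24 h post infection. Mice were checked every 12 h for 7 days, n=8–10 per group. Average survival time was compared with vehicle by one-tailed t test.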

[6] = molecular target: 3-oxoacyl-[acyl-carrier-protein] synthase 2 (Staphylococcus aureus, UniProt Q5TKS0, C165Q); assay: Binding affinity to Staphylococcus aureus FabF C165Q mutant expressed in Escherichia coli BL21 (DE3) PlysS cells by intrinsic tryptophan fluorescence quenching-based fluorimetric method
Summary of the method: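 Kd by quenching of intrinsic tryptophan fluorescence (excitation 280 nm, emission 337 nm). Inhibitor stocks in DMSO or buffer were titrated into 1 μM His-tag-purified enzyme in 50 mM Tris-HCl, 150 mM NaCl, 1 mM DTT, pH 8.5. mtFabB was expressed in M. smegmatis MC²155; saFabF was expressed in E. coli BL21(DE3) pLysS.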

Staphylococcus aureus [7] = assay: Antibacterial activity against methicillin-resistant Staphylococcus aureus BAA 1762 infected in Swiss Webster mouse assessed as increase in survival rate at 100 mg/kg, sc administered 1 and 25 hrs post infection measured twice a day for 5 days relative to vehicle-treated control; assay type: functional, organism-based
Summary of the method: (§1)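 Mice made neutropenic with cyclophosphamide 4 days and 1 day before infection. MRSA BAA 1762 was given IP as 0.5 mL of 5×10⁷ cells/mL in BHI. Analogues in water/ethanol, or vancomycin in water, were dosed SC at 100 mg/kg/inj at 1 and 25 h post infection. Survival was checked every 12 h for 5 days, n=6–7 per group. Average survival time was compared with vehicle by one-tailed t test.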

[8] = system: Mycobacterium tuberculosis; assay: Binding affinity to Mycobacterium tuberculosis wild type FabB expressed in Mycobacterium smegmatis MC2 155 by WaterLOGSY-based competition assay
Staphylococcus aureus [9] = assay: Antibacterial activity against methicillin-resistant Staphylococcus aureus BAA 1762 infected in sc dosed Swiss Webster mouse assessed as increase in survival rate administered 1 and 25 hrs post infection measured twice a day for 5 days; assay type: functional; conditions: BAA 1762, sc; summary of the method: as §1
Staphylococcus aureus [10] = assay: Antibacterial activity against methicillin-resistant Staphylococcus aureus BAA 1762 infected in Swiss Webster mouse assessed as survival time at 100 mg/kg, sc administered 1 and 25 hrs post infection measured twice a day for 5 days; assay type: functional; summary of the method: as §1

`C=C/C(C)=C/[C@@]1(C)SC(=O)C(CCc2ccc(Cl)cc2)=C1O` was tested, and the MIC90 [1] was 100 µg/mL (≈ 299 µM), the MIC90 (Staphylococcus aureus [2]) was 100 µg/mL (≈ 299 µM) and the Activity [3] was “inactive”. The MIC90 (Francisella tularensis) was 3.1 µg/mL (≈ 9.26 µM), the MIC90 (Staphylococcus aureus [4]) was 64 µg/mL (≈ 191 µM) and the MIC90 (Yersinia pestis) was greater than 250 µg/mL.
`C=C/C(C)=C/[C@@]1(C)SC(=O)C(CCCCc2ccc(-c3ccccc3)cc2)=C1O` gave an MIC90 [1] of 12.5 µg/mL (≈ 30.9 µM), an MIC90 (Staphylococcus aureus [2]) of 25 µg/mL (≈ 61.8 µM) and an MIC90 (Francisella tularensis) of 1.9 µg/mL (≈ 4.7 µM). It also gave a Kd [5] of 131 µM, an MIC90 (Staphylococcus aureus [4]) of 16 µg/mL (≈ 39.5 µM) and an MIC90 (Yersinia pestis) greater than 250 µg/mL.
With `C=C/C(C)=C/[C@@]1(C)SC(=O)C(C(C)=O)=C1O` the MIC90 [1] was 12.5 µg/mL (≈ 52.5 µM), the MSD (Klebsiella pneumoniae) was 4.6 days and the MIC90 (Staphylococcus aureus [2]) was 32 µg/mL (≈ 134 µM). For the same compound, the Kd [6] was 11.9 µM, the Activity [3] was “inactive” and the MIC90 (Francisella tularensis) was 8.8 µg/mL (≈ 36.9 µM). For the same compound, the Kd [5] was 14.2 µM, the MIC90 (Staphylococcus aureus [4]) was 64 µg/mL (≈ 269 µM) and the MIC90 (Yersinia pestis) was greater than 250 µg/mL. For the same compound, the Activity (Staphylococcus aureus [7]) was “Active”.
In the case of `C=C/C(C)=C/[C@@]1(C)SC(=O)C(C(=O)CCCCCCCCCCCCCCC)=C1O`, the MIC90 [1] is reported as 100 µg/mL (≈ 230 µM), the MIC90 (Staphylococcus aureus [2]) is reported as 1 µg/mL (≈ 2.3 µM) and the Activity [3] is reported as “inactive”. It also gave an MIC90 (Francisella tularensis) of 3.9 µg/mL (≈ 8.97 µM), a Kd [5] greater than 200 µM and an MIC90 (Staphylococcus aureus [4]) of 0.5 µg/mL (≈ 1.15 µM). The MIC90 (Yersinia pestis) was greater than 250 µg/mL.
Work on `C=C/C(C)=C/[C@@]1(C)SC(=O)C(CC)=C1O` yielded an MIC90 [1] of 2.5 µg/mL (≈ 11.1 µM), an MIC90 (Staphylococcus aureus [2]) of 125 µg/mL (≈ 557 µM) and an MIC [3] of 32 µg/mL (≈ 143 µM). It also gave an MIC90 (Francisella tularensis) of 6.9 µg/mL (≈ 30.8 µM), an MIC90 (Staphylococcus aureus [4]) of 150 µg/mL (≈ 669 µM) and an MIC90 (Yersinia pestis) of 145 µg/mL (≈ 646 µM).
`C=C/C(C)=C/[C@@]1(C)SC(=O)C=C1OCC(=O)NCCN=[N+]=[N-]` showed an MIC90 [1] greater than 100 µg/mL, an MIC90 (Staphylococcus aureus [2]) greater than 64 µg/mL and an MIC90 (Francisella tularensis) of 39 µg/mL (≈ 121 µM). The Activity [8] was “inactive” and the MIC90 (Staphylococcus aureus [4]) was greater than 64 µg/mL.
`C=C/C(C)=C/[C@@]1(C)SC(=O)C(C(=O)C(F)(F)F)=C1O` gave an MIC90 [1] of 100 µg/mL (≈ 342 µM), an MSD (Klebsiella pneumoniae) of 5.1 days and an ED50 (Staphylococcus aureus [9]) of 125 mg/kg. It also gave an MIC90 (Staphylococcus aureus [2]) of 64 µg/mL (≈ 219 µM), a Kd [6] of 56.2 µM and an MSD (Staphylococcus aureus [10]) of 3 days. The Activity [3] was “inactive”, the MIC90 (Francisella tularensis) was 98.1 µg/mL (≈ 336 µM) and the Kd [5] was 58.4 µM. It also gave an MIC90 (Staphylococcus aureus [4]) greater than 64 µg/mL and an MIC90 (Yersinia pestis) greater than 250 µg/mL.
`C=C/C(C)=C/[C@@]1(C)SC(=O)C=C1OCC(=O)NCCn1cc(CNC(=O)c2ccc(NS(=O)(=O)c3ccc(F)cc3)cc2)nn1` gave an MIC90 [1] greater than 100 µg/mL, an MIC90 (Staphylococcus aureus [2]) greater than 64 µg/mL and an MIC90 (Francisella tularensis) greater than 256 µg/mL. For the same compound, the Activity [8] was “inactive” and the MIC90 (Staphylococcus aureus [4]) was greater than 64 µg/mL.
With `C=C/C(C)=C/[C@@]1(C)SC(=O)C(CCCCc2ccc(F)cc2)=C1O` the MIC90 [1] was greater than 100 µg/mL, the MIC90 (Staphylococcus aureus [2]) was 75 µg/mL (≈ 216 µM) and the Activity [3] was “inactive”. It also gave an MIC90 (Francisella tularensis) of 3.1 µg/mL (≈ 8.95 µM), an MIC90 (Staphylococcus aureus [4]) greater than 64 µg/mL and an MIC90 (Yersinia pestis) greater than 250 µg/mL.
`C=C/C(C)=C/[C@@]1(C)SC(=O)C(CCCCn2cc(CNC(=O)c3ccc(NS(=O)(=O)c4ccc(F)cc4)cc3)nn2)=C1O` gave an MIC90 [1] of 100 µg/mL (≈ 160 µM), an MIC90 (Staphylococcus aureus [2]) greater than 100 µg/mL and an MIC90 (Francisella tularensis) of 250 µg/mL (≈ 400 µM). The MIC90 (Staphylococcus aureus [4]) was greater than 64 µg/mL and the MIC90 (Yersinia pestis) was greater than 250 µg/mL.
With `C=C/C(C)=C/[C@@]1(C)SC(=O)C(CCCCc2ccc(Cl)cc2)=C1O` the MIC90 [1] was 100 µg/mL (≈ 276 µM), the MIC90 (Staphylococcus aureus [2]) was 50 µg/mL (≈ 138 µM) and the MIC90 (Francisella tularensis) was 1.7 µg/mL (≈ 4.68 µM). It also gave an MIC90 (Staphylococcus aureus [4]) of 64 µg/mL (≈ 176 µM) and an MIC90 (Yersinia pestis) greater than 250 µg/mL.
For `C=C/C(C)=C/[C@@]1(C)SC(=O)C(CCCN=[N+]=[N-])=C1O`, the MIC90 [1] was 100 µg/mL (≈ 358 µM), the MIC90 (Staphylococcus aureus [2]) was greater than 100 µg/mL and the MIC90 (Francisella tularensis) was 23.6 µg/mL (≈ 84.5 µM). The MIC90 (Staphylococcus aureus [4]) was greater than 64 µg/mL and the MIC90 (Yersinia pestis) was greater than 250 µg/mL.
With `C=C/C(C)=C/[C@@]1(C)SC(=O)C=C1O` the MIC90 [1] was greater than 100 µg/mL, the MIC90 (Staphylococcus aureus [2]) was 100 µg/mL (≈ 509 µM) and the Activity [3] was “inactive”. The MIC90 (Francisella tularensis) was 124 µg/mL (≈ 632 µM), the Activity [8] was “inactive” and the MIC90 (Staphylococcus aureus [4]) was 150 µg/mL (≈ 764 µM). It also gave an MIC90 (Yersinia pestis) of 250 µg/mL (≈ 1270 µM).
`C=C/C(C)=C/[C@@]1(C)SC(=O)C(CCCCN=[N+]=[N-])=C1O` was tested, and the MIC90 [1] was 100 µg/mL (≈ 341 µM), the MIC90 (Staphylococcus aureus [2]) was greater than 100 µg/mL and the MIC90 (Francisella tularensis) was 15.3 µg/mL (≈ 52.1 µM). For the same compound, the Kd [5] was 107 µM, the MIC90 (Staphylococcus aureus [4]) was greater than 64 µg/mL and the MIC90 (Yersinia pestis) was greater than 250 µg/mL.
